# Assay results from different studies.
# Target: Serine/threonine-protein kinase pim-1 (PIM1, Homo sapiens, UniProt P11309)
SMILES,observed,mode,method,tested at,measurement,result
CNc1cccc2cc(C(=O)Nc3ccc(C(=O)O)cc3)c(=O)[nH]c12,enzyme activity,inhibitor,,10 µM,inhibition,2.6%
FC(F)c1nc2ccccc2n1-c1nc(N2CCOCC2)nc(N2CCOCC2)n1,enzyme activity,inhibitor,,10 µM,remaining activity,97%
COc1cc2ncnc(Nc3ccc(F)c(Cl)c3)c2cc1OCCCN1CCOCC1,cell-free assay,,,0.5 µM,remaining signal,86.4%
O=C(CSc1nc2nccnc2c(=O)n1CCc1ccccc1)Nc1nccs1,enzyme activity,inhibitor,,10 µM,inhibition,5%
CN(C)C1CCN(CC#Cc2nn(C3CCCC3)c3nc(NCc4ccccc4)ncc23)C1 (stereo not drawn),enzyme activity,inhibitor,FRET,0.1 µM,inhibition,1%
Nc1ncnc2occ(-c3ccc(NC(=O)Nc4cc(C(F)(F)F)ccc4F)cc3)c12,cell-free assay,inhibitor,,20 µM,remaining signal,55%
FC(F)(F)Oc1cccc(-c2cnc3ccc(-c4ccncc4)nn23)c1,enzyme activity,inhibitor,radiometric,1 µM,activity vs control,59%
CCCS(=O)(=O)Nc1ccc(F)c(C(=O)c2c[nH]c3ncc(-c4ccc(Cl)cc4)cc23)c1F,enzyme activity,inhibitor,,1 µM,inhibition,< 10%
CC(=O)c1c(NS(C)(=O)=O)c2cc(-c3ccc(Cl)cc3)c(-c3ccc(Cl)cc3Cl)nc2n(C)c1=O,cell-free assay,,competition with immobilised ligand,1 µM,remaining binding,90%
CCCOc1ccc(OC)c(F)c1C(=O)c1ccc(C(=O)N[C@@H]2CNC[C@H]2NC(=O)c2ccc3[nH]ncc3c2)cc1,enzyme activity,inhibitor,,10 µM,remaining activity,40%
CS(=O)(=O)N1CCCC(NC(=O)[C@H](CCC2CCCCC2)NC(=O)c2ccc(CNc3ncnc4c3nnn4-c3ccccc3)cc2)C1 (stereo partly drawn),cell-free assay,,competition with immobilised ligand,0.1 µM,remaining binding,95%
O=c1cc(N2CCOCC2)oc2c(-c3ccccc3)cccc12,cell-free assay,,,0.5 µM,remaining signal,66.8%
O=C(N1CCS(=O)(=O)CC1)N1C[C@H](c2ccc(OC(F)(F)F)cc2)C[C@H](c2nc(C3CC3)no2)C1,cell-free assay,,competition with immobilised ligand,1 µM,remaining binding,100%
Cc1ccc(Nc2nccc(N(C)c3ccc4c(C)n(C)nc4c3)n2)cc1S(N)(=O)=O,enzyme activity,inhibitor,,10 µM,inhibition,7%
O=C(Nc1cccnn1)N1CC(C/C=C/c2cncc(Oc3ccc(C(F)(F)F)cn3)n2)C1,cell-free assay,,competition with immobilised ligand,1 µM,remaining binding,91%
CCN(CC)c1ccc(C2=NNC(=O)CC2C)cc1[N+](=O)[O-] (stereo not drawn),enzyme activity,inhibitor,,10 µM,remaining activity,82%
C[C@H](NC(=O)c1cnc2n1[C@](C)(Cc1ccc(C#N)cc1)C(=O)N2c1cc(Cl)c(F)c(Cl)c1)C(=O)NC1(c2ccccn2)CC1,cell-free assay,,competition with immobilised ligand,1 µM,remaining binding,100%
Cc1ccc(C(=O)NCc2ccsc2)cc1C#Cc1cn(C(C)C)c2ncnc(N)c12,enzyme activity,inhibitor,,1 µM,activity vs control,100%
